Assay outcomes (PubChem BioAssay)
A selection: hits, their analogues and other compounds. The true share with any hit is near 2%.
CHRM1 agonist – activates human CHRM1 receptor; CHO-K1 hM1, Fluo-8 calcium fluorescence, agonist mode; 0% DMSO, 100% acetylcholine EC100; AID 588814; 360,000 compounds, 0.33% hits; activation, % at 3 µM; P11229;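 active means activation above the run's mean compound activation plus 3 SD, cut at about 16% in these data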;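 further: peak over basal fluorescence ratio within a 140 s kinetic read after compound addition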
M1 PAM – potentiates human M1 receptor response to acetylcholine. P11229. CHO-K1 hM1, Fluo-8 calcium fluorescence, ACh EC20; 0% = ACh EC20, 100% = maximal ACh. activation, % at 3 µM. 360,000 compounds, 0.088% hits. AID 588819; in the data active means activation above about 19%, passing the limit was not always enough
M5 PAM – positive allosteric modulators of human muscarinic M5 receptor. activation, % at 3 µM. P08912. 360,000 compounds, 0.3% hits. CHO-K1 hM5, Fluo-8 calcium, ACh EC20 PAM; 0% = ACh EC20, 100% = ACh EC100. AID 624038;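 active means activation above the run cutoff, the mean activation of all test compounds plus 3 SD, cut at about 18% in these data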
Target sequence (P08912 whole entry, looked up): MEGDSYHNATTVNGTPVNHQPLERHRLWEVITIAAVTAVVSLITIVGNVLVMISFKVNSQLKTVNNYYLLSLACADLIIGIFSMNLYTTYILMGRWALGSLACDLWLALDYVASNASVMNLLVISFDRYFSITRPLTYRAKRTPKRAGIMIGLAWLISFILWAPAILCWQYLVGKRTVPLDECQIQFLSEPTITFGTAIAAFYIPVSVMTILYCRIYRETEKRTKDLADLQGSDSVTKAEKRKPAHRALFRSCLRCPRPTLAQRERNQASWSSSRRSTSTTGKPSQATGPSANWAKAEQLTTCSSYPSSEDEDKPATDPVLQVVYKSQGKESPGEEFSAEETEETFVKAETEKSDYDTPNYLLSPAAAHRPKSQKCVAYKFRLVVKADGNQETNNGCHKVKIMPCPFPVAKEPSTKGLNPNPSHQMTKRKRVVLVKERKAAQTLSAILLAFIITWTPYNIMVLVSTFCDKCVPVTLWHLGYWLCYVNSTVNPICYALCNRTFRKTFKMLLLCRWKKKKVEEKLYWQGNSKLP
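System – CHO-K1 hM5 cells · Compound – 3 µM, single dose · Incubation – compound preincubation 140 s before EC20 acetylcholine addition · Technique – Fluo-8 calcium fluorescence · Measure – Max/basal fluorescence ratio as % of EC20–EC100 ACh window · Benchmarks – low control EC20 acetylcholine (0%), high control EC100 acetylcholine (100%) · Replication – singlicate, one well per test compound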
CHRM1 antagonist – blocks human M1 muscarinic receptor; CHO-K1 hM1, Fluo-8 calcium fluorescence, ACh EC80 antagonist; inhibition, % at 3 µM; 360,000 compounds, 1.3% hits; AID 588852;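 active means percent inhibition above its own plate's cutoff, namely the mean of that plate's compound wells plus 3 SD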;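 further: peak over basal fluorescence ratio during 140 s after agonist addition; 0% = ACh EC80 plus DMSO and 100% = DMSO alone without agonist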
M5 ag – CHRM5 agonism in calcium assay; CHO-K1 hM5 cells, Fluo-8 calcium fluorescence; 0% DMSO wells, 100% maximal acetylcholine response; activation, % at 3 µM; 360,000 compounds, 0.19% hits;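 active means activation above the run's mean over test compounds plus 3 SD, cut at about 23% in these data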;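 further: signal is peak over basal fluorescence ratio across the kinetic read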
M5 antag – CHRM5 antagonism in calcium assay | P08912 | CHO-hM5 cells, Fluo-8 calcium fluorescence, ACh EC80 | inhibition, % at 3 µM | 360,000 compounds, 0.59% hits | AID 624040;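 active means inhibition above a per-plate cutoff, the mean of that plate's test compounds plus 3 SD, cut at about 27% in these data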;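 further: 0% = acetylcholine EC80 with DMSO and 100% = DMSO without agonist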
An asterisk follows results filed as active; / = not tested or not shown.

SMILES | CHRM1 agonist | M1 PAM | M5 PAM | CHRM1 antagonist | M5 ag | M5 antag
COCCNC(=O)C1(C)CCCN(C(=O)c2ccc(-c3ccccc3)cc2)C1 (centres undefined) | -1.4 | -6.2 | -0.2 | 4.8 | 2.2 | -1.2
Cc1ccc2[nH]c(=O)c(CN(Cc3ccco3)S(=O)(=O)c3c(C)ccc4nsnc34)cc2c1 | -1.5 | -7.5 | -3.1 | 7.1 | 1.5 | -1.3
CNC(=O)C[C@@H]1C(=O)N(CCc2ccccc2)CC1(C)C | -3.2 | 0.8 | 0.2 | -11.3 | 0.3 | -2.1
CN(Cc1ccc(Cl)c(Cl)c1)C(=O)C1CC(=O)N(c2ccc3c(c2)OCCO3)C1 (centres undefined) | -7.5 | 0.9 | 1.3 | -2.5 | -0.6 | -2.0
CCOC(=O)/C(=C/c1c2ccccc2cc2ccccc12)NC(=O)c1ccccc1 | -2.5 | 6.8 | -8.7 | -16.5 | -5.2 | -4.5
CC(C)Cn1c(-c2ccc(F)cc2)n[nH]c1=S | -5.0 | -0.3 | -4.0 | 3.0 | -9.6 | 2.9
Nc1nc2ccc(Cl)cc2cc1C(=O)NCCCN1CCOCC1 | / | / | -2.0 | / | -0.4 | -1.1
C[C@H](CO)N1C[C@H](C)[C@@H](CN(C)C(=O)Nc2ccccc2)Oc2c(NS(=O)(=O)c3ccc(F)cc3)cccc2C1=O | -2.1 | 26.4* | 6.4 | -22.4 | 2.4 | -5.5
O=C(O)c1ccccc1/C=N/NC(=S)NCc1ccccc1 | -3.6 | 8.0 | 34.5* | -7.8 | 3.3 | 32.3*
CN(C)CCN1CCN(C2CN(Cc3ccc(F)cc3)S(=O)(=O)C2)CC1 (centres undefined) | 9.8 | 19.4 | -0.6 | -9.6 | -0.9 | 5.2
O=c1[nH]c2ccccc2n1CCCN1CCCCC1 | 20.6* | -15.0 | -18.3 | 10.4 | -9.2 | 15.1
CN(c1ccccc1)S(=O)(=O)c1ccc(C(=O)Nc2cccc(S(=O)(=O)N3CCOCC3)c2)cc1 | -4.4 | -15.8 | -10.0 | 21.8 | 3.8 | 13.7
O=[N+]([O-])c1ccc(Cl)c(CN2CCN(c3ncc(Cc4ccccc4)cn3)CC2)c1 | / | / | -13.2 | / | -3.0 | 5.2
NC(=O)CCCn1c(C(=O)c2cc(Cl)c(N)c(Cl)c2)c2ccc(C(F)(F)F)cc2[n+]1[O-] | 3.3 | 6.9 | -2.0 | 0.2 | 2.6 | 12.0
COCCNS(=O)(=O)c1ccc(-c2ccc(Cl)cc2)cc1 | -0.3 | 8.0 | 21.1* | -10.9 | 3.9 | -7.4
CN(CC#CC(O)(c1ccccc1)c1ccccc1)C(C)(C)C | -9.0 | -25.2 | -35.4 | 99.9* | -19.8 | 76.7*
CN1C(=O)c2ccccc2Sc2ccc(NC(=O)NC3CC3)cc21 | -0.6 | 6.3 | 37.9* | -9.8 | 2.7 | 16.5
O=C1OC(C(Cl)(Cl)Cl)Nc2ccccc21 (centres undefined) | -2.9 | -3.4 | -3.2 | 6.6 | 0.6 | 2.8
O=C(Nc1cc(S(=O)(=O)N2CCOCC2)ccc1Cl)C1CCC1 | -2.5 | -8.4 | 0.0 | 27.2* | 1.9 | 3.9
CC(C)(C)NC(=O)CN(Cc1ccc2c(c1)OCO2)C(=O)CNS(=O)(=O)c1ccc(F)cc1 | -3.2 | 13.7 | 26.9* | -16.6 | 1.0 | 11.3
CC(=O)c1ccccc1Oc1cc(NN2CCCCC2)c([N+](=O)[O-])cc1[N+](=O)[O-] | -11.1 | -34.7 | -6.3 | 36.3* | -10.4 | 7.8
CCCCCc1c(-c2ccc(Br)cc2)ncn1CCc1ccccc1OC | / | / | -8.0 | / | -5.0 | -6.0
CN1CCN(c2cc(CNC[C@H]3O[C@@H](n4cnc5c(=O)[nH]c(N)nc54)[C@H](O)[C@@H]3O)ccc2F)CC1 | -6.5 | -5.6 | 2.4 | -22.0 | -0.2 | 4.1
CCOc1ccccc1N1CCN(C(=O)c2cc(S(=O)(=O)N3CCCCC3)ccc2C)CC1 | -2.3 | -15.7 | -22.3 | 30.9* | 4.1 | 11.1
O=C(Nc1ccc(Cl)cc1)Nc1ccc(N2CCOCC2)cc1 | -0.6 | -1.9 | -9.2 | 11.5 | 1.5 | 9.7
SMILES | CHRM1 agonist | M1 PAM | M5 PAM | CHRM1 antagonist | M5 ag | M5 antag
C=CCN1CCN(c2ccncc2S(=O)(=O)N2CCCCC2)CC1 | -6.5 | -18.5 | -14.1 | 31.1* | -7.5 | 2.5
Cc1cccc2cc(-c3nc4c(C)cccn4c3NCc3ccco3)c(=O)[nH]c12 | 2.2 | -15.4 | -14.2 | 27.8* | -5.6 | 4.6
CCCCN(CCCNC(=O)Cn1nc(CC)n2c(cc3sc(C)cc32)c1=O)Cc1ccccc1 | -6.1 | 4.9 | 5.6 | -18.7 | -7.2 | -4.2
N#CCCN(C(=O)COC(=O)c1ccc(CNS(=O)(=O)c2ccc(F)c(Cl)c2)cc1)c1ccc(F)cc1 | -12.9 | -27.4 | -19.4 | 78.6* | -3.0 | 22.2
O=[N+]([O-])c1ccc(Nc2ccc(Cl)cc2)nc1 | -11.0 | -11.6 | -15.0 | 5.9 | -4.2 | 30.7*
CC(=O)NNC(=S)NC(=O)C(c1ccccc1)c1ccccc1 | 0.9 | -4.8 | 9.0 | 0.0 | 6.1 | -4.2
O=C(CSc1n[nH]c(=O)n1C1CC1)Nc1cc(Cl)ccc1Oc1ccccc1 | 2.4 | -15.7 | -20.1 | 45.9* | 3.7 | 30.4*
COc1ccccc1CCN1CCCC(CN(C)CC(C)(C)CO)C1 (centres undefined) | -9.6 | -20.4 | -1.4 | 46.7* | -16.2 | 10.6
COc1cccc(-c2nc(CS(=O)(=O)CC(=O)NCc3ccccc3)c(C)o2)c1 | -1.8 | 2.9 | 7.4 | -5.7 | 0.6 | -7.8
O=S(=O)(c1cccc2cccnc12)N1CCCCC1 | -0.5 | -0.5 | 3.7 | 3.3 | -3.2 | 3.8
COc1ccc(Nc2nc(Nc3ccc(OC)cc3)nc(-n3[nH]c(=O)c(C)c3C)n2)cc1 | -2.9 | -6.9 | -17.0 | 33.0* | -2.7 | 30.6*
COC(=O)C1(NC(=O)CNC(=O)OCc2ccccc2)CCCC1 | -3.4 | 4.3 | 11.8 | -12.2 | 3.3 | 1.9
Cc1cc(F)ccc1C(O)c1ncc(-c2ccccc2F)[nH]1 (centres undefined) | 2.0 | 15.8 | -3.0 | -17.2 | 0.1 | 2.6
CC(c1ccccc1)N1C(=O)C2C3CCC(C3)C2C1=O (centres undefined) | -4.5 | 4.7 | -0.5 | 3.0 | -2.1 | 15.6
c1ccc(CN2CCC(Nc3ncnc4sccc34)CC2)cc1 | -1.7 | -5.0 | -0.6 | 15.8 | -0.9 | 11.6
Cc1nn(-c2ccccc2)c(C)c1C(=O)OCC(=O)N(C)C1CCS(=O)(=O)C1 (centres undefined) | -10.9 | 6.2 | -1.9 | -3.6 | -5.3 | -2.3
Cc1ccc(SCC(=O)N2CCCC2)cc1 | 3.6 | 6.4 | 18.8* | -0.2 | -7.0 | -2.6
